{"source": "PubChem BioAssay", "note": "Active and inactive are the calls of the source.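 How the source made its calls, unless noted: active means mean duplicate potentiation above the buffer control mean plus 5 SD of buffer wells; inactive means the rest.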"}
{"molecular_target": "Potassium voltage-gated channel subfamily KQT member 2 (Rattus norvegicus) (UniProt O88943)", "sequence (O88943 whole entry, looked up)": "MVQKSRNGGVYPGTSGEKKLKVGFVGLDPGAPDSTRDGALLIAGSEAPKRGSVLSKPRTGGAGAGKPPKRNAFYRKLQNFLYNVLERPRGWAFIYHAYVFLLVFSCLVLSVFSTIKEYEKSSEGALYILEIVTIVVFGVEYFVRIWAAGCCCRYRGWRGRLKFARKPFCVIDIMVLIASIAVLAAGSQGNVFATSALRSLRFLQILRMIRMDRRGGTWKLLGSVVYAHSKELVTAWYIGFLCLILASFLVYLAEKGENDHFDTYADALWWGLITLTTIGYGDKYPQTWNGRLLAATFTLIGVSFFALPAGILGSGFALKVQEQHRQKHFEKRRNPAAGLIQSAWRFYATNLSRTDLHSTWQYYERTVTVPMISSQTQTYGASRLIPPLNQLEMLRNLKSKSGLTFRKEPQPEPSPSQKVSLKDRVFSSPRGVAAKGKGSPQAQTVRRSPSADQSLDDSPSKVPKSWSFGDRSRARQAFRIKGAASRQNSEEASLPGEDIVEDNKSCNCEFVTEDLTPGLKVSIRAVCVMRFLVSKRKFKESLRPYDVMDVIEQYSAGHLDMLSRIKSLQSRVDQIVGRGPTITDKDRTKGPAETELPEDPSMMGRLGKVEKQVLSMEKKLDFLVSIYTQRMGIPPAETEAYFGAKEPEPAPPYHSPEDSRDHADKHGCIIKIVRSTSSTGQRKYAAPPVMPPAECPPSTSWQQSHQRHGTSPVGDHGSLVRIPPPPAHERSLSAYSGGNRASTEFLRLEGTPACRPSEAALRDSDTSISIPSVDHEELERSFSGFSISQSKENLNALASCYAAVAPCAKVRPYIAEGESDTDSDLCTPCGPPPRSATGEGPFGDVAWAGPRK", "experiment": "rat KCNQ2 channel potentiation, selectivity assay for KCNQ1 potentiator project, KCNQ2-CHO-K1 cells (AID 493009);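 further: assay conditions were tuned for KCNQ1 rather than KCNQ2 modulators; signal is max minus min fluorescence divided by baseline after thallium stimulus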", "conditions": "FluxOR thallium flux fluorescence, at 10 µM; hits give high values, scaled: buffer 0, activator control 100"}
{"smiles": "Cc1ccc(C)c(N(CC(=O)NC2CCCC2)C(=O)CCC(=O)Nc2nccs2)c1", "outcome": "inactive"}
{"smiles": "O=C(ONC1=NCCCCC1)c1ccc(Cl)cc1", "outcome": "inactive"}
{"smiles": "O=C(Nc1cccc2cccnc12)c1ccc(Br)o1", "outcome": "inactive"}
{"smiles": "O=C1CCC(C(=O)N2CCSCC2)CN1Cc1cccc(C(F)(F)F)c1", "note": "(stereo not given)", "outcome": "inactive"}
{"smiles": "Cc1ccc(OCCCC(=O)NCc2ccco2)c(C)c1", "outcome": "inactive"}
{"smiles": "COC(=O)c1ccc(C(=O)NC(=S)Nc2nc3c(s2)CCCC3)cc1", "potentiation": "411% (active)"}
{"smiles": "COc1ccc(N2CCN(C(=S)NC(=O)c3cccs3)CC2)c([N+](=O)[O-])c1", "potentiation": "232% (active)"}
{"smiles": "COc1ccc(NC(=O)CN(C)C(=O)c2ccc(N3CCOCC3)c([N+](=O)[O-])c2)cc1", "potentiation": "186% (active)"}
{"smiles": "Cc1ccc(OCC(=O)NCCCNC(=O)c2ccncc2)cc1C", "outcome": "inactive"}
{"smiles": "CC(C)(C)c1ccc(Oc2ccc(N)cn2)cc1", "potentiation": "282% (active)"}
{"smiles": "O=S(=O)(Nc1ccccc1Cl)c1ccc(NS(=O)(=O)c2cccs2)cc1", "outcome": "inactive"}
{"smiles": "Cc1nonc1NC(=O)OC1CCCCC1", "outcome": "inactive"}
{"smiles": "COc1ccccc1-n1cnc2cc(NCc3ccco3)ccc21", "outcome": "inactive"}
{"smiles": "Cc1ccc(-n2c(=S)[nH]c3sc4c(c3c2=O)CCC4)cc1", "potentiation": "176% (active)"}
{"smiles": "O=C(COc1ccccc1)N1CCN(S(=O)(=O)c2cccs2)CC1", "outcome": "inactive"}
{"smiles": "CCSc1nnc(NC(=O)C2C3C=CC(C3)C2C(=O)O)s1", "note": "(stereo not given)", "outcome": "inactive"}
{"smiles": "CN1C(=O)/C(=N\\OC(=O)c2cccc3ccccc23)c2ccccc21", "outcome": "inactive"}
{"smiles": "COc1ccc(/C=N/NC(=O)c2[nH]nc3c2CCc2ccccc2-3)cc1OC", "potentiation": "228% (active)"}
{"smiles": "CC1=C(C)/C(=N\\OS(=O)(=O)c2ccccc2)C=CC1=O", "outcome": "inactive"}
{"smiles": "Cc1ccc(NC2=C(NC(=O)c3ccccc3)C(=O)c3ccccc3C2=O)cc1Cl", "outcome": "inactive"}
{"smiles": "Cc1cc(NC(c2cccnc2)c2c(C)[nH]c3ccccc23)no1", "note": "(stereo not given)", "outcome": "inactive"}
{"smiles": "CN1CCN(c2nc(-c3cccs3)cc(C(F)(F)F)n2)CC1", "outcome": "inactive"}
{"smiles": "COc1ccc([N+](=O)[O-])cc1NC(=O)c1cccnc1", "outcome": "inactive"}
{"smiles": "CCCN1CCC(NC(=S)Nc2cccc(Cl)c2Cl)CC1", "outcome": "inactive"}
{"smiles": "CSc1ccc(NC(=O)CC(C)=O)cc1", "outcome": "inactive"}
{"smiles": "Cc1ccc(N=Nc2ccc(O)c3ncccc23)cc1C", "potentiation": "190% (active)"}
{"smiles": "CC1CCCC(NC(=S)NC(=O)c2cncc(Br)c2)C1C", "note": "(stereo not given)", "outcome": "inactive"}
{"smiles": "Cc1cc(C)cc(OCC(O)Cn2nc(C)cc2C)c1", "note": "(stereo not given)", "outcome": "inactive"}
{"smiles": "Nc1cc(=O)[nH]c(SCC(=O)N2CCN(S(=O)(=O)c3ccc4ccccc4c3)CC2)n1", "outcome": "inactive"}
{"smiles": "COC(=O)c1sc(NC(=S)NC(=O)c2ccccc2C)nc1C", "potentiation": "204% (active)"}
{"smiles": "S=C(N/N=C/c1ccccc1Cl)Nc1cccc(Cl)c1Cl", "potentiation": "173% (active)"}
{"smiles": "Cc1ccccc1N(CC(=O)N/N=C/c1cc(C)n(-c2ccccc2C)c1C)S(C)(=O)=O", "outcome": "inactive"}
{"smiles": "CSC(C(=O)c1cc2ccccc2o1)c1ccccc1", "note": "(stereo not given)", "outcome": "inactive"}
{"smiles": "O=C(Cn1ncc2c(=O)oc3ccccc3c21)N1CCN(C(=O)c2ccco2)CC1", "outcome": "inactive"}
{"smiles": "COc1cccc2sc(Nc3nnc(-c4cccs4)o3)nc12", "potentiation": "424% (active)"}
{"smiles": "Cc1cc(C)nc(NC(=O)/C=C/c2ccccc2Cl)n1", "outcome": "inactive"}
{"smiles": "COCCN(Cc1cc2cc3c(cc2nc1Cl)OCO3)C(=O)c1ccc(C)cc1", "outcome": "inactive"}
{"smiles": "CCCOc1ccc(CN(CCC#N)C(=S)NC(=O)c2ccccc2)cc1", "potentiation": "303% (active)"}
{"smiles": "CC(C)CN1C(=O)/C(=C/c2cccs2)NC1=S", "potentiation": "450% (active)"}
{"smiles": "O=C(NC(=S)N1CCN(c2ccc(C(F)(F)F)cc2[N+](=O)[O-])CC1)c1cccs1", "potentiation": "215% (active)"}
{"molecular_target": "Potassium voltage-gated channel subfamily KQT member 1 (Homo sapiens) (UniProt P51787)", "sequence (P51787 whole entry, looked up)": "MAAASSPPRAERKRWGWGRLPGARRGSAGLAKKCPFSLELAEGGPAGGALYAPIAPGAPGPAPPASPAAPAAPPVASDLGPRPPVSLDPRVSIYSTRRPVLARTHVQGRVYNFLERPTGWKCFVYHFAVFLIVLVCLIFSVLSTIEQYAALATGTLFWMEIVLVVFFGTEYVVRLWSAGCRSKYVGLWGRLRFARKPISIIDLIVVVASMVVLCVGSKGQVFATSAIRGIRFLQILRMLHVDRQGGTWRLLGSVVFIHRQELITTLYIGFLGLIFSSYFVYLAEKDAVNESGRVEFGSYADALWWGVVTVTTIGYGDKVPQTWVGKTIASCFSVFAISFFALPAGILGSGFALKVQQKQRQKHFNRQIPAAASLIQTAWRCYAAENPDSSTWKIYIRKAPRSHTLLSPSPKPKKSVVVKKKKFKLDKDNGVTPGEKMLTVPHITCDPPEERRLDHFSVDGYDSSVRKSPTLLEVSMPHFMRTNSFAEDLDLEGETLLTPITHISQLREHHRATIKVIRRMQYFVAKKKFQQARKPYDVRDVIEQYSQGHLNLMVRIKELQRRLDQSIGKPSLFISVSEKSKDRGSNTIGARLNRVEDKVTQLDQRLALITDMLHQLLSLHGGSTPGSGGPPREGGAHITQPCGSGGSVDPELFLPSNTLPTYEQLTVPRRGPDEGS", "experiment": "KCNQ1 channel current potentiators, confirmation, orthogonal assay for KCNQ1 potentiator project, IonWorks patch clamp, KCNQ1-CHO cells (AID 493184;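 active means current rise at least 3 SD above the untreated control mean in each of two repeat wells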)", "conditions": "automated patch clamp current, at 10 µM; hits give high values", "method_in_brief": "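Read-out: Percent current increase versus pre-compound level | Assay system: CHO cells carrying KCNQ1 | Measured by: Automated perforated-patch electrophysiology | Medium: External bath solution at pH 7.4 | Dosing: One dose, 10 µM final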"}
{"smiles": "Cc1ccc(C)c(N(CC(=O)NC2CCCC2)C(=O)CCC(=O)Nc2nccs2)c1", "outcome": "inactive"}
{"smiles": "O=C(ONC1=NCCCCC1)c1ccc(Cl)cc1", "outcome": "inactive"}
{"smiles": "O=C(Nc1cccc2cccnc12)c1ccc(Br)o1", "outcome": "inactive"}
{"smiles": "O=C1CCC(C(=O)N2CCSCC2)CN1Cc1cccc(C(F)(F)F)c1", "note": "(stereo not given)", "outcome": "inactive"}
{"smiles": "Cc1ccc(OCCCC(=O)NCc2ccco2)c(C)c1", "outcome": "inactive"}
{"smiles": "COC(=O)c1ccc(C(=O)NC(=S)Nc2nc3c(s2)CCCC3)cc1", "outcome": "inactive"}
{"smiles": "COc1ccc(N2CCN(C(=S)NC(=O)c3cccs3)CC2)c([N+](=O)[O-])c1", "outcome": "inactive"}
{"smiles": "COc1ccc(NC(=O)CN(C)C(=O)c2ccc(N3CCOCC3)c([N+](=O)[O-])c2)cc1", "outcome": "inactive"}
{"smiles": "Cc1ccc(OCC(=O)NCCCNC(=O)c2ccncc2)cc1C", "outcome": "inactive"}
{"smiles": "CC(C)(C)c1ccc(Oc2ccc(N)cn2)cc1", "outcome": "inactive"}
{"smiles": "O=S(=O)(Nc1ccccc1Cl)c1ccc(NS(=O)(=O)c2cccs2)cc1", "outcome": "inactive"}
{"smiles": "Cc1nonc1NC(=O)OC1CCCCC1", "outcome": "inactive"}
{"smiles": "COc1ccccc1-n1cnc2cc(NCc3ccco3)ccc21", "outcome": "inactive"}
{"smiles": "Cc1ccc(-n2c(=S)[nH]c3sc4c(c3c2=O)CCC4)cc1", "outcome": "inactive"}
{"smiles": "O=C(COc1ccccc1)N1CCN(S(=O)(=O)c2cccs2)CC1", "outcome": "inactive"}
{"smiles": "CCSc1nnc(NC(=O)C2C3C=CC(C3)C2C(=O)O)s1", "note": "(stereo not given)", "outcome": "inactive"}
{"smiles": "CN1C(=O)/C(=N\\OC(=O)c2cccc3ccccc23)c2ccccc21", "outcome": "inactive"}
{"smiles": "COc1ccc(/C=N/NC(=O)c2[nH]nc3c2CCc2ccccc2-3)cc1OC", "outcome": "inactive"}
{"smiles": "CC1=C(C)/C(=N\\OS(=O)(=O)c2ccccc2)C=CC1=O", "outcome": "inactive"}
{"smiles": "Cc1ccc(NC2=C(NC(=O)c3ccccc3)C(=O)c3ccccc3C2=O)cc1Cl", "outcome": "inactive"}
{"smiles": "Cc1cc(NC(c2cccnc2)c2c(C)[nH]c3ccccc23)no1", "note": "(stereo not given)", "outcome": "inactive"}
{"smiles": "CN1CCN(c2nc(-c3cccs3)cc(C(F)(F)F)n2)CC1", "outcome": "inactive"}
{"smiles": "COc1ccc([N+](=O)[O-])cc1NC(=O)c1cccnc1", "outcome": "inactive"}
{"smiles": "CCCN1CCC(NC(=S)Nc2cccc(Cl)c2Cl)CC1", "outcome": "inactive"}
{"smiles": "CSc1ccc(NC(=O)CC(C)=O)cc1", "outcome": "inactive"}
{"smiles": "Cc1ccc(N=Nc2ccc(O)c3ncccc23)cc1C", "outcome": "inactive"}
{"smiles": "CC1CCCC(NC(=S)NC(=O)c2cncc(Br)c2)C1C", "note": "(stereo not given)", "outcome": "inactive"}
{"smiles": "Cc1cc(C)cc(OCC(O)Cn2nc(C)cc2C)c1", "note": "(stereo not given)", "outcome": "inactive"}
{"smiles": "Nc1cc(=O)[nH]c(SCC(=O)N2CCN(S(=O)(=O)c3ccc4ccccc4c3)CC2)n1", "outcome": "inactive"}
{"smiles": "COC(=O)c1sc(NC(=S)NC(=O)c2ccccc2C)nc1C", "outcome": "inactive"}
{"smiles": "S=C(N/N=C/c1ccccc1Cl)Nc1cccc(Cl)c1Cl", "outcome": "inactive"}
{"smiles": "Cc1ccccc1N(CC(=O)N/N=C/c1cc(C)n(-c2ccccc2C)c1C)S(C)(=O)=O", "outcome": "inactive"}
{"smiles": "CSC(C(=O)c1cc2ccccc2o1)c1ccccc1", "note": "(stereo not given)", "outcome": "inactive"}
{"smiles": "O=C(Cn1ncc2c(=O)oc3ccccc3c21)N1CCN(C(=O)c2ccco2)CC1", "outcome": "inactive"}
{"smiles": "COc1cccc2sc(Nc3nnc(-c4cccs4)o3)nc12", "outcome": "inactive"}
{"smiles": "Cc1cc(C)nc(NC(=O)/C=C/c2ccccc2Cl)n1", "outcome": "inactive"}
{"smiles": "COCCN(Cc1cc2cc3c(cc2nc1Cl)OCO3)C(=O)c1ccc(C)cc1", "outcome": "inactive"}
{"smiles": "CCCOc1ccc(CN(CCC#N)C(=S)NC(=O)c2ccccc2)cc1", "outcome": "inactive"}
{"smiles": "CC(C)CN1C(=O)/C(=C/c2cccs2)NC1=S", "outcome": "inactive"}
{"smiles": "O=C(NC(=S)N1CCN(c2ccc(C(F)(F)F)cc2[N+](=O)[O-])CC1)c1cccs1", "outcome": "inactive"}
